According to ChEMBL document CHEMBL3588823, “Design, synthesis and biological evaluation of novel 5-oxo-2-thioxoimidazolidine derivatives as potent androgen receptor antagonists” (Eur J Med Chem, 2015):

These compounds were tested on LNCaP (assay: Antiproliferative activity against human LNCAP cells after 3 days). Conditions: Homo sapiens, LNCaP, 72 h; read-out: IC50.
Format: functional, cell-based
Summary of the method: (§1)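 LNCaP cells seeded at 10,000 per well in RPMI 1640 with 10% charcoal-stripped serum and 1% AAS, then held 3 days at 37 °C. Medium was then replaced with serial compound dilutions, either without DHT (agonism mode) or with DHT (antagonism mode).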
Compound `CNC(=O)c1ccc(N2C(=S)N(c3ccc(C#N)c(C(F)(F)F)c3)C(=O)[C@@H]2C)cc1F` has an IC50 of 398 nM. Compound `CNC(=O)c1ccc(N2C(=S)N(c3ccc(C#N)c(C(F)(F)F)c3)C(=O)[C@@]2(C)COC)cc1F` has an IC50 of 185 nM. `CNC(=O)c1ccc(N2C(=S)N(c3ccc(C#N)c(C(F)(F)F)c3)C(=O)[C@]2(C)COC)cc1F` was tested, and the IC50 was 3170 nM. Compound `CNC(=O)c1ccc(N2C(=S)N(c3ccc(C#N)c(C(F)(F)F)c3)C(=O)C2(C)CO)cc1F` (configuration not stated) has an IC50 of 212 nM. With `CNC(=O)c1ccc(N2C(=S)N(c3ccc(C#N)c(C(F)(F)F)c3)C(=O)C2(COC)COC)cc1F` the IC50 was 3370 nM. Compound `CNC(=O)c1ccc(N2CCC(=O)N(c3ccc(C#N)c(C(F)(F)F)c3)C2=S)cc1F` has an IC50 of 3010 nM.

Each compound was assayed against T1, Androgen receptor (Homo sapiens, UniProt P10275) (assay: Antagonist activity at androgen receptor (unknown origin)). Conditions: not given.
T1 sequence (P10275 whole entry): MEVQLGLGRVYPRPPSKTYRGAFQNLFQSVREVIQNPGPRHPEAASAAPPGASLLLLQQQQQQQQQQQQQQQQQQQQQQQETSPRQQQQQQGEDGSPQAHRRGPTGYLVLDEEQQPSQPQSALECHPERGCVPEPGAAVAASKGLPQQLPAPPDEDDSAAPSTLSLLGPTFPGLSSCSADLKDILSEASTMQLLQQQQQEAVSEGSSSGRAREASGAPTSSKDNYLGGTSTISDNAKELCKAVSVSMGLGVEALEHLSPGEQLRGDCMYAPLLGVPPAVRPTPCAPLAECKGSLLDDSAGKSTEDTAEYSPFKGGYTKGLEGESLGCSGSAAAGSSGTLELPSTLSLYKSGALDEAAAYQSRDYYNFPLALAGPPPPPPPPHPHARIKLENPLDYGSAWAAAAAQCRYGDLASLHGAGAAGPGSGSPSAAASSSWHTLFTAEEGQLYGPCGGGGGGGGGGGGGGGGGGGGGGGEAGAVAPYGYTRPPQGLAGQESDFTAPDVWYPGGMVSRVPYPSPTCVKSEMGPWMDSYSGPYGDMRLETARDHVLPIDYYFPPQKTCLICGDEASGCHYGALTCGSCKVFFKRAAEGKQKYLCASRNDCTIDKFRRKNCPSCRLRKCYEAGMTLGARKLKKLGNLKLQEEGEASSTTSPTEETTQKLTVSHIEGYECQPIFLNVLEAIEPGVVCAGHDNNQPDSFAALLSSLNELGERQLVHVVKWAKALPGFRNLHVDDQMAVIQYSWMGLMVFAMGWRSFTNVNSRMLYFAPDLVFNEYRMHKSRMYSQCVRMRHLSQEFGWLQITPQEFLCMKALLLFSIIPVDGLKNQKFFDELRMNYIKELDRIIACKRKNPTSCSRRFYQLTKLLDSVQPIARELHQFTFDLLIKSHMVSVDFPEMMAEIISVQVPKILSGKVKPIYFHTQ
For `CNC(=O)c1ccc(N2C(=S)N(c3ccc(C#N)c(C(F)(F)F)c3)C(=O)[C@@]2(C)COC)cc1F`, the Ki was 40.6 nM. Work on `CNC(=O)c1ccc(N2C(=S)N(c3ccc(C#N)c(C(F)(F)F)c3)C(=O)[C@]2(C)COC)cc1F` yielded a Ki of 798 nM. `CNC(=O)c1ccc(N2C(=S)N(c3ccc(C#N)c(C(F)(F)F)c3)C(=O)C2(COC)COC)cc1F` was tested, and the Ki was 585 nM. `CNC(=O)c1ccc(N2CCC(=O)N(c3ccc(C#N)c(C(F)(F)F)c3)C2=S)cc1F` was tested, and the Ki was 576 nM.

The compounds below were run against T1, Androgen receptor (assay: Partial agonist activity at androgen receptor (unknown origin)). Conditions: not given.
Summary of the method: as §1
`CNC(=O)c1ccc(N2C(=S)N(c3ccc(C#N)c(C(F)(F)F)c3)C(=O)[C@@H]2C)cc1F` showed a Ki of 95.3 nM. With `CNC(=O)c1ccc(N2C(=S)N(c3ccc(C#N)c(C(F)(F)F)c3)C(=O)C2(C)CO)cc1F` (configuration not stated) the Ki was 43.3 nM.
